High-throughput results deposited in PubChem BioAssay by several laboratories.
697 NFkB inh = inhibitors of the PMA/ionomycin-induced NF-kB reporter in 697 B cells. 697 B-cell NF-kB luciferase reporter, 16 h. inhibition, % at 4 µM. hit rate 0.33% among 330,000. AID 435022; in the data active = inhibition above about 35%
Jurkat NFkB inh = inhibitors of the PMA/ionomycin-induced NF-kB reporter in Jurkat cells; inhibition, % at 4 µM; PMA/ionomycin-induced NF-kB luciferase reporter, luminescence; hit rate 0.53% among 330,000; in the data active = inhibition above about 50%
T cruzi inh = blocks replication of Trypanosoma cruzi. T. cruzi beta-gal in NIH3T3, luminescence, 90 h. inhibition, % (concentration not given with the values). hit rate 1.4% among 300,000. AID 1885;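 active = mean inhibition across valid replicates above about 55%, limit read from the data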;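 note: signal also drops with host cell toxicity which is not excluded here; 0% = plate median of DMSO wells and 100% = zero luminescence signal; higher percent means less beta-gal luminescence so fewer parasites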
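Test system: β-gal T. cruzi (Tulahuen C4) inside NIH/3T3 cells / Quantity: 5,000 cells/well / Measured by: luminescence from GalScreen with 0.05% NP40, read after 60 min / Medium: DMEM plus 2% FBS / Measure: parasite load inhibition, % / Reagent: Tulahuen C4 trypomastigotes, 5000/well / Schedule: co-culture of at least 90 h after 3 h attachment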
GPR7 antag = antagonists of human GPR7 (neuropeptides B/W receptor 1). AID 1861. inhibition, % at 4.4 µM. P48145. hit rate 1.1% among 290,000. GPR7-expressing cells, fluorescence antagonist assay; in the data active = inhibition above about 16%, passing the limit was not always enough;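 note: cells stimulated with the agonist NPW; 0% = agonist with vehicle and 100% = vehicle without agonist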
Target sequence (P48145 whole entry, looked up): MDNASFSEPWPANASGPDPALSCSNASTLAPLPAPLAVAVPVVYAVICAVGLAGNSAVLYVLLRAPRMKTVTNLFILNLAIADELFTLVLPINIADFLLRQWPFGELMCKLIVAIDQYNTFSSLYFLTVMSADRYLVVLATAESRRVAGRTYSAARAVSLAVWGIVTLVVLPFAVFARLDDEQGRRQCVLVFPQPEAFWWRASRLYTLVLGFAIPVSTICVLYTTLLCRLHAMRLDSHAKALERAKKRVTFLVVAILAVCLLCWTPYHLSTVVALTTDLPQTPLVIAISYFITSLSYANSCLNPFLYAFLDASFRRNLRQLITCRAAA
HSF1 activator = increases HSF-1 driven luciferase reporter signal; NIH3T3-HGL HSF-1 luciferase reporter, MG132, 8 h; 100% = twice DMSO control signal; activation, % at 9 µM; hit rate 1.7% among 300,000;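 active = mean replicate activation of at least 50% with a set share of replicates each reaching 50%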;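 note: 0% = median of the neutral control wells and 100% = twice that signal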
HSF1 inh = HSF1 inhibition | AID 2098 | activity change, negative = inhibition, % at 7.5 µM (by protocol) | NIH3T3-HGL HSE-luciferase, MG132-induced, luminescence 8 h; hits give low values | hit rate 0.77% among 300,000;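 active = more than half of replicate wells show activity change below -50%, luminescence cut by over half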;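 note: luciferase reports HSF-1 transcriptional activity via heat shock element; 0% = median of DMSO wells and -100% = zero luminescence signal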
An asterisk follows results filed as active; ? = inconclusive; . = not tested or not shown. Shown are actives, neighbours in structure and some others; about 4.8% of the full set was active somewhere.

SMILES | 697 NFkB inh | Jurkat NFkB inh | T cruzi inh | GPR7 antag | HSF1 activator | HSF1 inh
COc1ccccc1NC(=O)c1oc2ccc(C)cc2c1C | -101 | -64 | -18 | -13 | 25 | 20
O=C(NCCNc1ccc(Cl)cc1[N+](=O)[O-])c1ccccc1F | -20 | -12 | 8 | 4 | 51* | 37
CC(=O)SC(C[N+](=O)[O-])c1cn(C(C)=O)c2ccccc12 (stereo not given) | 12 | -7 | -12 | 14 | 204* | 169
O=S(=O)(c1ccccc1)N1CCN(c2ncnc3scc(-c4ccccc4)c23)CC1 | 1 | -4 | 24 | -6 | 6 | -1
CC(=O)Cn1ncc(Br)c(Br)c1=O | . | . | 56* | -5 | -94 | -94*
CCC(CC)C(=O)c1c[nH]c(C(=O)NCc2ccccc2OC)c1 | -7 | -5 | 7 | -18 | -23 | 1
COc1ccccc1C(c1nnnn1Cc1ccco1)N1CCN(c2cccc(C)c2C)CC1 (stereo not given) | 0 | -12 | 74* | -8 | 6 | 9
CC(C)(C)c1ccccc1NC(=O)c1ccc2c(c1)SC1=NS(=O)(=O)CCN12 | -12 | 11 | 0 | -7 | 20 | 6
CCOC(=O)c1cc(C)sc1NC(=S)Nc1ccccc1 | -48 | -9 | -7 | -9 | -2 | 18
CC(C)C1N=C(c2ccc3c(c2)OCO3)CC(c2ccccc2O)N1 (stereo not given) | -3 | -8 | -15 | 2 | 75* | 71
COc1ccccc1OCCCOc1ccc(C)cc1Br | -104 | -75 | -1 | -4 | 57* | 35
COc1cc(/C=C(/C#N)C(=O)c2c(C)[nH]c3ccccc23)ccc1OCC#N | 15 | 3 | -4 | 2 | 68* | 42
COc1ccc2nc(C)cc(Nc3ccc(N4CCOCC4)cc3)c2c1 | -3 | -36 | 61* | -12 | -2 | 1
COc1ccc(-c2nnc(SCc3ccccc3F)o2)cc1OC | -28 | -30 | 0 | -6 | 15 | 20
CC1(C)Cc2nc3sc(C(=O)O)c(N)c3cc2CS1 | 22 | -7 | -8 | -4 | 6 | -3
CCNc1ccc(Br)cc(C(=O)/C=C/c2c(Cl)cccc2Cl)c1=O | -10 | 25 | 0 | -1 | 73* | 49
Cc1nc2ccccn2c1C(=O)N/N=C/c1ccc([N+](=O)[O-])o1 | 7 | 5 | 71* | -14 | 34 | 12
CCOc1ccc(N2CC(C(=O)NCCc3c[nH]c4ccc(C)cc34)CC2=O)cc1 (stereo not given) | -8 | -4 | 25 | -11 | -64 | -58*
CCOC(=O)c1ccc(NC(=O)CCS(=O)(=O)c2ccc(Br)s2)cc1 | -4 | -6 | 6 | -5 | 117* | 48
CN1CCN(c2ccc(NC(=O)N3CCc4ccccc43)cc2)CC1 | -90 | -56 | -5 | -9 | -86 | -85*
COc1ccc(CCNC(=O)CSc2nc3c(c(=O)n(C)c(=O)n3C)n2C)cc1OC | 11 | -4 | 5 | -7 | 14 | 0
Cc1cccc(C(=O)N2CCCC(c3nc(-c4ccc(C)o4)no3)C2)c1 (stereo not given) | -21 | -37 | 3 | -3 | 61* | 42
Cc1ccc(SCCOCCN2CCc3ccccc3C2)cc1 | -1 | -11 | 61* | 7 | 4 | -2
CC(=O)c1ccc(N2CCN(CC(=O)NC(=O)NCc3ccccc3)CC2)cc1 | -9 | -14 | . | . | . | .
O=C(Nn1cnc2ccccc2c1=O)c1ccccc1[N+](=O)[O-] | -5 | -4 | -10 | -8 | -5 | -10
SMILES | 697 NFkB inh | Jurkat NFkB inh | T cruzi inh | GPR7 antag | HSF1 activator | HSF1 inh
Cc1cc2cc(CCNC(=O)C3c4ccccc4Oc4ccccc43)c(=O)[nH]c2cc1C | 2 | -11 | -1 | -9 | -10 | -3
Cc1ccc(C(=O)NC(=S)NCC2CCCO2)cc1 (stereo not given) | -77 | -48 | -21 | -5 | 89* | 40
COc1ccccc1N(CC(O)Cn1c2ccccc2c2ccccc21)S(=O)(=O)c1ccccc1 (stereo not given) | 2 | -9 | 63* | 6 | 31 | 10
Cc1onc(-c2ccc(Cl)cc2Cl)c1-c1csc(N/N=C/c2ccccc2)n1 | 10 | 2 | 40 | -3 | 5 | -11
COc1ccc(CCNC(=O)CCNC(=O)N2CC(=O)Nc3ccccc32)cc1OC | -10 | 8 | -22 | -15 | -2 | -6
O=C1CCN(Cc2ccccc2)S(=O)(=O)c2c(F)cc(F)cc21 | 16 | 11 | . | . | . | .
NNC(=O)c1nn(-c2ccc(Cl)cc2)cc1O | -21 | -3 | 15 | -12 | -72 | -70*
O=C(CCl)Nc1cccc(Oc2cnccn2)c1 | 4 | 17 | 1 | -7 | 8 | -3
COc1ccc(-n2nc(C(=O)NCC(=O)N3CCC(C(N)=O)CC3)c3ccccc3c2=O)cc1 | 8 | 2 | -15 | -8 | -2 | -8
COC(=O)COc1cc(Cl)c(C=O)cc1OC | -3 | -7 | -6 | -6 | 0 | 5
CC(CCC(=O)O)C1CC[C@H]2C3CCC4CC(=O)CCC4(C)[C@H]3CC(=O)C12C (stereo not given in full) | -26 | -39 | 17 | 14 | 58* | 13
Cc1ccc(NC(=O)CCS(=O)(=O)c2ccc3c(c2)NC(=O)C(C)S3)nc1 (stereo not given) | -30 | -23 | -3 | -3 | ? | 15
COc1ccc(Nc2ccc(C(F)(F)F)cc2[N+](=O)[O-])cn1 | 3 | 7 | -11 | -13 | -38 | -19
O=C(Cn1ncc(N2CCOCC2)c(Cl)c1=O)c1ccc(Cl)cc1 | -16 | -10 | 8 | 3 | 19 | 23
CC(OC(=O)CCc1ccccc1)C(=O)Nc1ncc(Cl)cc1Cl (stereo not given) | -9 | -8 | -18 | -6 | 5 | -7
CNC(=O)COC(=O)c1ccccc1C(=O)c1ccc(Cl)c([N+](=O)[O-])c1 | . | . | 30 | -9 | ? | ?
CCCCCNC(=O)c1ccc2c(=O)n(CC3CCCO3)c(=S)[nH]c2c1 (stereo not given) | 24 | -4 | 2 | 2 | -9 | -1
Oc1ccc(-c2cc(-c3ccc(O)cc3)nc(-c3ccccc3)n2)cc1 | -10 | 0 | 55* | 25 | -11 | 0
COc1ccc2ccc(C(C)(C(C)=O)C(=O)OC(C)C)cc2c1 (stereo not given) | -12 | -15 | . | . | . | .
N#Cc1c(NC(=O)c2cccc(S(=O)(=O)Nc3ccc(C(=O)O)cc3)c2)sc2c1CCCC2 | 13 | 4 | -6 | -4 | -15 | -9
COc1ccccc1-n1c(C)c2c(OC)cccc(=O)c2c1C | -8 | -4 | 4 | -12 | 38 | 11
NC(=O)c1ccsc1NC(=O)COc1ccccc1 | -56 | -67 | -2 | -4 | 69* | 37
Cc1ccc(C(C)(O)CS(=O)(=O)Cc2ccccc2Cl)cc1 (stereo not given) | 0 | -3 | -6 | 24 | 112* | 51
O=C(Cn1nnc2ccccc21)c1ccc(Br)cc1 | -30 | -27 | -16 | 13 | 11 | 14
C(=N\Nc1nc2ccccc2[nH]1)/c1ccccn1 | . | . | 69* | -2 | -2 | 0
